Experimental data: publication PMC6432629 (The Prostate, 2016)
Numbered stars: 1 amine (or outer) side, 2 acyl side, 3 side chain; on linkers, the order of the positions; unused ones are H or OH. Square brackets hold non-standard residues; d marks the D form. Peptide text beside a SMILES is read from it. * marks the point of attachment. Emetine(N2') = CC[C@H]1CN2CCc3cc(OC)c(OC)cc3[C@@H]2C[C@@H]1C[C@@H]1c2cc(OC)c(OC)cc2CCN1*; PABC = O=C(OCc1ccc(N[*:1])cc1)[*:2]

Columns and labels:
PC3 = assay: MTT cell proliferation; conditions: 3-day exposure, media with 10% FBS
[1] = Stability of prodrug 11 in human plasma; assay type: in vitro ADME; conditions: human plasma (EDTA), 400 μM, 37°C, 24 hr, methanol precipitation, HPLC and MS
Outline: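 Compound from 10 mM DMSO stock was added to EDTA-anticoagulated human plasma, with a PBS control at the same concentration. Incubated at 37°C for 24 hr. At time points, 100 μl aliquots received 200 μl cold methanol, sat on ice 10 min, and were centrifuged at 13,000 rpm for 6 min. Supernatant analysed by HPLC and mass spectrometry.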

MDA-MB-231 = assay: MTT cell proliferation; assay type: cell-based, human; conditions: 3-day exposure, media with 10% FBS
MCF-7 = assay: MTT cell proliferation; conditions: 3-day exposure, media with 10% FBS
FAP and DPPIV = assay: Tandem hydrolysis by mixture of purified FAP and DPPIV; assay type: in vitro ADME; conditions: FAP 300 nM + DPPIV 30 nM, 37°C, HPLC and MS
Outline: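 FAP expressed in Schneider S2 cells (induced with 500 μM CuSO4) and purified from supernatant on Ni-NTA; DPPIV is human recombinant from sf9 cells. Enzymes (FAP 300 nM, DPPIV 30 nM) in 100 mM Tris, 100 mM NaCl, pH 7.8. Substrate from 10 mM DMSO stock, 250 μM final, 2.5% DMSO. Shaken at 37°C for 24 hr; time-point aliquots quenched in cold acetonitrile, then HPLC and MS.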

LNCaP = assay: MTT cell proliferation; conditions: 3-day exposure, media with 10% FBS
PrEC cells = assay: Cytotoxicity in normal prostatic epithelial cells in serum free media
FAP = target: T1, FAP (Homo sapiens, UniProt Q12884); assay: FAP-mediated hydrolysis of prodrugs ex vivo; assay type: in vitro ADME; conditions: purified FAP 300 nM, 37°C, up to 24 hr
T1 sequence (Q12884 27-760 limits assumed): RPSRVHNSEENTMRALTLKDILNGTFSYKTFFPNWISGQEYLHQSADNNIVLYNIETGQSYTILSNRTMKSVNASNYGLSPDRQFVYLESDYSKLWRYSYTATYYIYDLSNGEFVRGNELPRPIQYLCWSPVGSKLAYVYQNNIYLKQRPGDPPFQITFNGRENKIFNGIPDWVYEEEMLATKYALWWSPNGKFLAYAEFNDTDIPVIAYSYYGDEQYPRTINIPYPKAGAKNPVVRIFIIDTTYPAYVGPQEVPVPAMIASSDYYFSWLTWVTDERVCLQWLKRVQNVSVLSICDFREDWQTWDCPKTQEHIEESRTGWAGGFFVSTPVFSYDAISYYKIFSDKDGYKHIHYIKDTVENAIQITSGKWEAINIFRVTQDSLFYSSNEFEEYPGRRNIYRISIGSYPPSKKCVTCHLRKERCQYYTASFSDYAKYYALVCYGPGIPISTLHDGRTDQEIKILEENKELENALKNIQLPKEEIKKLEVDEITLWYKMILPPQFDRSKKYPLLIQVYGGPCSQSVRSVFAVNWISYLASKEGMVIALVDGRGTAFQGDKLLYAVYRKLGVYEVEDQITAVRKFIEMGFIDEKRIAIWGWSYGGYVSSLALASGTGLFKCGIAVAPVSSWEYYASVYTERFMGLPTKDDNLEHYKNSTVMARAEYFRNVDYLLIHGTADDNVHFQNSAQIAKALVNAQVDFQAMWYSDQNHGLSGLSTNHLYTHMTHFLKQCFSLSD

Structure (SMILES): CC[C@H]1CN2CCc3cc(OC)c(OC)cc3[C@@H]2C[C@@H]1C[C@@H]1c2cc(OC)c(OC)cc2CCN1C(=O)OCc1ccc(NC(=O)[C@@H]2CCCN2C(=O)[C@H](C)NC(=O)[C@@H]2CCCN2C(=O)CNC(=O)[C@H](C)NC(=O)[C@@H]2CCCN2C(=O)CNC(=O)[C@H](CO)NC(=O)[C@H](C)NC(C)=O)cc1 [Compound 11] (Ac-ASGPAGPAP[PABC]-{Emetine(N2')})
- cytotoxicity / IC50 compared with emetine, PC3 (in words) (PC3): identical to that for emetine
- precursor 10 or emetine detected after incubation in human plasma [1]: No detectable amount
- IC50 compared with emetine, MDA-MB-231 (in words) (MDA-MB-231): identical to that for emetine
- cytotoxicity / IC50 compared with emetine, MCF-7 (in words) (MCF-7): identical to that for emetine
- % emetine formed from 11, 2 hr (FAP and DPPIV; 2 hr): 22%
- % precursor 10 formed from 11, 2 hr (FAP and DPPIV; 2 hr): 56%
- % emetine formed from 11, 4 hr (FAP and DPPIV; 4 hr): 36%
- % precursor 10 formed from 11, 4 hr (FAP and DPPIV; 4 hr): 58%
- % precursor 10 in solution, 24 hr (FAP and DPPIV; 24 hr): 25%
- cytotoxicity / IC50 compared with emetine, LNCaP (in words) (LNCaP): identical to that for emetine
- cytotoxicity to PrEC at 100 nM and 1,000 nM (in words) (PrEC cells; 3-day exposure, keratinocyte serum free media, no FAP or DPPIV): not cytotoxic
- IC50 (PrEC cells; read-out: calculated IC50 in the PrEC cell lines, 3-day exposure, expanded dose range, serum free media, absence of FAP and DPPIV): 7.73 µM
- fold less cytotoxic than emetine in PrEC (PrEC cells; serum free media, absence of FAP and DPPIV): more than 200 fold
- cleavage by recombinant purified FAP (in words) (FAP): progressively cleaved to the intermediate (precursor) 10
